Screening data as filed in PubChem BioAssay.
This is a sample that favours compounds with a hit; in the whole collection about 1.8% have one here.
Tb MetRS inh – Trypanosoma brucei MetRS inhibition | purified T. brucei MetRS, ATP depletion, Kinase-Glo luminescence | inhibition, % at 11.9 µM | 360,000 compounds, 0.4% hits;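 active means inhibition above a per-plate cutoff of the control wells' mean inhibition plus 3 SD, cut at about 5.5% in these data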;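 further: 0% = DMSO wells median and 100% = median of wells with control inhibitor compound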
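technique = Kinase-Glo luminescence, ATP depletion format | system = purified MetRS (methionyl-tRNA synthetase) enzyme from Trypanosoma brucei | timing = 15 min preincubation, 2 h reaction, all 25 °C | evaluation = percent inhibition versus plate control medians | dosing = single dose, 11.9 µM final nominal, 0.9% final DMSO | also added = substrates ATP, L-methionine and bulk Escherichia coli tRNA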
A3A deaminase – blocks human APOBEC3A ssDNA deamination; P31941; recombinant A3A, FAM/TAMRA ssDNA deamination fluorescence; inhibition, % at 20 µM; 330,000 compounds, 0.41% hits; AID 493011;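 active means at least 40% inhibition at 20 µM here, with at most 30% in a related deaminase screen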;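 further: plate controls were A3A with DMSO for no effect and wells lacking A3A enzyme for full effect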
Target sequence (P31941 whole entry, looked up): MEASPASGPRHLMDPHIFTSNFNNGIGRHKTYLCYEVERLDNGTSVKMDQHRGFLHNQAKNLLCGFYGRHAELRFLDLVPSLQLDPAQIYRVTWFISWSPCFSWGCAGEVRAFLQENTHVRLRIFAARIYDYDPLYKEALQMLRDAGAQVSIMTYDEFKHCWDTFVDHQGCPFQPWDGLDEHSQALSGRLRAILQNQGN
PHOSPHO1 inh – inhibitors of human PHOSPHO1 phosphatase; 290,000 compounds, 1.1% hits; inhibition, % at 13.3 µM; recombinant PHOSPHO1, absorbance phosphatase assay; Q8TCT1; in the data active means inhibition above about 60%
Target sequence (Q8TCT1 whole entry, looked up): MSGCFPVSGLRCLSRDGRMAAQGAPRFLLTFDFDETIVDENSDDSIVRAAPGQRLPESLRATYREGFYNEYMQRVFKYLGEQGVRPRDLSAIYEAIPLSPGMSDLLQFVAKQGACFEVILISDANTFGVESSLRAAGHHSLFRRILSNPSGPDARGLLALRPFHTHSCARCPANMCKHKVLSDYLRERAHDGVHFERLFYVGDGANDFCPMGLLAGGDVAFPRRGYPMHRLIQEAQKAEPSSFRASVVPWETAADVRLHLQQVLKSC
pCIP destab – compounds decreasing mouse p/CIP protein stability. F442A p/CIP-EGFP cells, EGFP fluorescence, 16 h. Q05BA5. 290,000 compounds, 0.01% hits. decrease of EGFP signal, % at 10 µM;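 active means EGFP signal decrease of at least 30% at 10 µM or well 3 SD below plate mean, unless failing retest; inactive means the rest, including hits failing retest or dose response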
APOBEC3G inh – inhibitors of human APOBEC3G DNA deaminase | Q9HC16 | recombinant A3G, ssDNA deamination FAM/TAMRA fluorescence | inhibition, % at 20 µM | 330,000 compounds, 0.28% hits;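 active means inhibition of at least 40% at 20 µM, with no more than 30% in the related APOBEC3A deaminase screen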;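 further: plate controls were DMSO wells with A3G for no effect and wells lacking A3G enzyme for full effect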
* hit, by the source's call; . = not tested or not shown.

SMILES	Tb MetRS inh	A3A deaminase	PHOSPHO1 inh	pCIP destab	APOBEC3G inh
CCCCCCCCCC[n+]1cccc2c3ccccc3ccc21	4	.	-8	5	.
CC(CCC(=O)NN)C1CCC2C3CCC4CC(O)CCC4(C)C3CCC12C (stereo not given)	0	.	.	.	.
CCOc1ccccc1NC(=S)NCc1ccccc1	-1	-5	30	-4	-4
Cc1ccc(C)c(OCCOCCN2CC(C)OC(C)C2)c1C (stereo not given)	-2	-2	26	-14	1
O=C1c2cccc3c([N+](=O)[O-])ccc(c23)C(=O)N1c1nccs1	0	0	97*	-104	-5
CCOC(=O)C1(C)/C(=N/Nc2ccccc2)C(=O)C(=O)N1c1ccccc1 (stereo not given)	0	-4	99*	8	22
C=CCN=C1CC(C)(C)CC(=O)/C1=C(/O)CCC(=O)OC	0	-2	16	-14	-4
O=C(O)CCCN1C(=O)/C(=C\c2ccco2)SC1=S	0	.	-50	-13	.
COc1ccccc1/C=C/CN1CCC(Oc2cc(C(=O)NC3CC3)ccc2OC)CC1	0	-3	65*	-5	-2
O=C(CCc1ccccc1)N1CCN(Cc2ccc(F)cc2Cl)CC1	-1	-5	24	-9	-4
Fc1ccc(-c2nnsc2Sc2ccccn2)cc1	0	-4	24	0	-9
CC(OC(=O)c1ccccn1)C(=O)Nc1ccc2c(c1)OCCO2 (stereo not given)	0	-2	.	.	-3
CC(=O)c1cc(Cl)ccc1OCc1cccc(S(=O)(=O)N2CCOCC2)c1	0	0	.	.	-4
COc1ccccc1NS(=O)(=O)c1cc(NC(=O)c2cccs2)ccc1N1CCCCC1	-1	0	-3	-19	-7
COc1ccccc1CN1CCC(n2nccc2NC(=O)CCOc2ccccc2)CC1	0	0	75*	-23	-8
CC(C)C(OC(=O)c1cccs1)C(=O)NCc1ccco1 (stereo not given)	-1	1	-27	0	-1
CC1CCCN(CCCNC(=O)c2cn(C)c3ccc(S(=O)(=O)N(C)C4CCCCC4)cc3c2=O)C1 (stereo not given)	0	-3	40	-7	-5
COc1c(N)c2c(c([N+](=O)[O-])c1OC)C(=O)OC2	0	.	.	.	.
CCC(NC(=O)Nc1nnc(C(F)(F)F)s1)(C(F)(F)F)C(F)(F)F	0	1	15	30*	-1
COCC(C)n1c(C)cc(C(=O)CSc2ncccn2)c1C (stereo not given)	0	-2	-50	-2	-2
COc1cc(NC(=O)c2cc(S(=O)(=O)N3CCc4ccccc43)cn2C)cc(OC)c1OC	-1	-3	65*	0	-3
COC(=O)c1cc(S(=O)(=O)N(C)c2ccc(C)c(C)c2)c[nH]1	0	-1	23	-1	-2
CCOC(=O)c1c(NC(=O)c2noc3c2CCCC3)sc(C)c1C	.	.	92*	2	.
O=C(c1ccco1)N1N=C(c2cccs2)CC1c1cc([N+](=O)[O-])ccc1O (stereo not given)	0	-3	61*	-7	-5
CC1CCCN(C(=O)C2CCN(c3nc(-c4ccccc4)nc4c3CCC4)CC2)C1 (stereo not given)	0	0	66*	-2	-7
SMILES	Tb MetRS inh	A3A deaminase	PHOSPHO1 inh	pCIP destab	APOBEC3G inh
CCOc1ccccc1NC(=S)NCc1ccco1	0	-4	82*	-7	-8
CC1=Nc2ccc3ccccc3c2C1(C)C	-1	-4	63*	-16	-9
C[C@H]1CN([C@@H](C)CO)C(=O)CCCn2cc(nn2)CO[C@@H]1CN(C)S(=O)(=O)c1ccc(Cl)cc1	-2	.	.	.	.
CCOc1ccc(NC(=O)Cn2ncc3ccccc32)cc1	0	-1	-28	-9	-5
Cc1noc(C)c1S(=O)(=O)N(C)C[C@H]1OCc2cnnn2CCCC(=O)N([C@H](C)CO)C[C@H]1C	0	.	.	.	.
Cc1cc(C)c(NC(=O)c2cc(C(=O)O)ccc2C(=O)O)c([N+](=O)[O-])c1	0	-4	-3	1	-9
O=C(CCS(=O)(=O)c1cccs1)N1CCCC1	0	-6	64*	-3	-8
COc1ccc(OC)c(-n2c(-c3ccccc3)n[nH]c2=S)c1	0	-3	102*	4	22
O=C1C(Cl)=C(Nc2ccc3cn[nH]c3c2)C(=O)c2ccccc21	0	.	34	59*	.
O=C(Cn1nnc2ccccc2c1=O)N[C@@H](Cc1c[nH]c2ccccc12)C(=O)O	0	-3	0	-11	-5
COc1cc(/C=N/NC(=O)C(N)=O)ccc1OCC(=O)N1C(C)CCCC1C (stereo not given)	0	0	-19	-3	-7
N#Cc1cccc(NC(=O)CCNC(=O)c2ccccc2Cl)c1	1	-5	24	-12	-7
CC[n+]1ccc(C[n+]2ccccc2)c2ccccc21	0	.	88*	-2	.
CC1(Cc2ccccc2Cl)C(=O)Nc2ccc(OC(F)(F)F)cc21 (stereo not given)	0	.	.	.	.
CCc1ccc(C2CC(=O)N3CN(c4ccccc4)CSC3=C2C#N)cc1 (stereo not given)	0	0	86*	0	40
O=C(Nc1ccn(Cc2ccc(Cl)cc2)n1)c1ccccc1	-1	-1	-22	-4	-1
O=[N+]([O-])c1ccc(N/N=C/c2cccnc2)cc1	2	-5	8	0	1
CC(C)(C)C1CCc2c(sc(N)c2C(N)=O)C1 (stereo not given)	0	.	83*	-18	.
C=CCn1c(-c2c[nH]c3ccccc23)n[nH]c1=S	0	-8	101*	2	19
Brc1ccc2[nH]c3c(N4CCc5ccccc5C4)ncnc3c2c1	.	-5	5	-6	-10
COC(=O)c1ccc(CSc2nnc(Nc3ccccc3OC)s2)o1	.	-2	67*	-8	-6
N#CCN1CCC(c2cc(-c3ccco3)n[nH]2)CC1	.	-4	24	-14	-6
CCn1cc(/C=C(\NC(=O)c2cc(OC)c(OC)c(OC)c2)C(=O)NCCCN2CCOCC2)c2ccccc21	0	-8	65*	-4	-4
O=C1c2ccccc2C(=O)N1/N=C/c1ccc(O)c(O)c1	-1	1	1	-7	-9
CCCC1Nc2ccc(C(=O)O)cc2C2C=CCC12 (stereo not given)	0	.	8	-1	.
Clc1ccc(/C=N/N2CCCCC2)cc1	-1	-3	65*	-15	-3
C=C(C)c1cccc(C(C)(C)NC(=O)NCc2ccncc2)c1	0	-1	66*	-12	-6
CC(=O)N1CCN(C(=S)c2ccc(N(C)C)cc2)CC1	0	0	90*	-7	20
